APP 5'UTR act: activates APP 5'UTR luciferase reporter; SH-SY5Y APP 5'UTR luciferase reporter, luminescence; zero percent = DMSO vehicle wells; actives 1% (n = 190,000); activation, % at 2 µM; AID 1276;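 active = activation above a set limit, based on mean plus 3 SD of controls, cut at about 140% in these data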
STAT1 act: STAT1 signaling activation; actives 2.6% (n = 200,000); NIH 3T3 STAT1-luciferase reporter, IFN-gamma, luminescence; 100% = IFN-gamma alone, no compound; AID 932; activation (% of control), % at 5.5 µM;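 active = activation above the screen-wide mean activation plus 3 SD, cut at about 130% in these data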;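 also: raw ratio to IFN-gamma control signal so 100% means no change and 0% no light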
STAT3 act: activators of IL-6 induced STAT3 signaling. AID 871. activation (% of control), % at 5.6 µM. U3A cells, IL-6 STAT3-luciferase reporter, luminescence; 100% = signal with IL-6 EC80 alone. actives 0.91% (n = 190,000);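 active = activation above the screen-wide mean of compound activation plus 3 SD, cut at about 130% in these data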;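 also: 0% = background luminescence of wells with medium and substrate only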
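Test system: human U3A cells carrying STAT3-luciferase construct; control set: IL-6-only wells as 100% reference; timing: compound pre-incubation 1 h before IL-6, then 6 h stimulation at 37 °C; also added: IL-6 stimulus at 33 ng/mL final; evaluation: % activation versus median of IL-6-stimulated wells; detection: reporter luminescence signal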
NF-kB neuron act: NF-kB expression increase, human neuronal cells. NF-kB reporter expression; hits give high values. fold change at 12.5 µM. actives 1.6% (n = 190,000); in the data active = fold change above about 3.3
STAT3 blocker: STAT3 signaling inhibition; U3A cells, IL-6 STAT3-luciferase reporter, luminescence; host cell line lacks STAT1; inhibition, % at 5.5 µM; actives 0.89% (n = 190,000);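 active = inhibition above the mean inhibition across all screened compounds plus 3 SD, cut at about 44% in these data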;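 also: 0% = DMSO only wells and 100% = 100 µM nifuroxazide control wells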
STAT1 inh: reduces IFN-gamma driven STAT1 reporter signal. AID 920. inhibition, % at 5.5 µM. NIH 3T3 STAT1-luciferase reporter, luminescence. actives 0.35% (n = 200,000);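 active = inhibition above a set limit, the mean inhibition across all tested compounds plus 3 SD, cut at about 34% in these data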;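 also: 0% = IFN-gamma with DMSO and 100% = IFN-gamma with 300 µM nifuroxazide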
* = called active by the depositor; · = no result shown. An excerpt weighted towards active compounds, which were near 4.9% of everything screened.

SMILES | APP 5'UTR act | STAT1 act | STAT3 act | NF-kB neuron act | STAT3 blocker | STAT1 inh
Cc1cccc(-c2cc3nc4c(c(N5CCOCC5)n3n2)CCCC4)c1 | 183* | 116 | 85 | 1.4 | 21 | -17
COc1cc(C(=O)Oc2c(CN3CCOCC3)cc(Cl)c3cccnc23)cc(OC)c1OC | -39 | 105 | 106 | 3.8* | 2 | -5
CN(C1CCCC1)C1CCN(C(=S)Nc2cc(F)cc(F)c2)CC1 | -7 | 102 | 103 | 1.3 | 0 | -3
CC(c1ccc(F)cc1)n1c(-c2cccs2)n[nH]c1=S (stereo not given) | 14 | 95 | 104 | 1.3 | 3 | 4
Cc1ccc(-c2nc(N/N=C/c3cccnc3)c3ccccc3n2)cc1 | 26 | 48 | 41 | 2.1 | 72* | 57*
O=C(c1cc(COc2c(F)cccc2F)on1)N1CCC(c2ccccc2F)C1 (stereo not given) | 32 | 132* | 112 | 2.5 | -9 | -36
O=C(Nc1ccc(Br)c(Cl)c1)c1ccco1 | 81 | 135* | 116 | 2.6 | -16 | -40
CC1CN(c2ccccc2)NC1=O (stereo not given) | 0 | 104 | 102 | 0.89 | 3 | -5
COc1ccc(NC(=O)/C=C/c2ccc3c(c2)OCO3)cc1 | 73 | 131* | 88 | 3.2 | 15 | -35
Cc1ccc(N2C(=O)CC(Sc3ccccc3C(=O)O)C2=O)cc1C (stereo not given) | 23 | 101 | 98 | 1.2 | 8 | -4
O=C(CCc1nnc(-c2ccc3c(c2)OCO3)o1)N1CCC(c2ccc(F)cc2)C1 (stereo not given) | 50 | 134* | 116 | 1.2 | -16 | -39
COc1ccc(Oc2nnnn2-c2ccccc2)cc1 | 3 | 106 | 94 | 2.1 | 10 | -7
COC(=O)c1cn[nH]c1NC(=S)Nc1ccc(Cl)c(Cl)c1 | 222* | 145* | 77 | 0.91 | 28 | -49
COc1ccc(-c2nc(C#N)c(NCc3ccc(C)cc3)o2)cc1OC | 25 | 104 | 99 | 1.2 | 5 | -4
Cn1c(O)c(N=NC(=O)c2ccco2)c2ccccc21 | 176* | 121 | 86 | 2.5 | 20 | -24
CCCC(=O)Nc1sc(C)c(-c2ccc(C(C)CC)cc2)c1C#N (stereo not given) | -4 | 87 | 71 | 1.3 | 38 | 15
CCn1cc(/C=N/NC(=O)COc2cccc3cccnc23)c2ccccc21 | 20 | 98 | 105 | 0.73 | -9 | 2
O=C(c1cc(COc2ccc3ncccc3c2)on1)N1CCC(O)CC1 | 4 | 88 | 83 | 1.5 | 23 | 12
COc1ccc(C(=O)Nc2ccc(/C(C)=N/NC(=O)c3ccccc3O)cc2)cc1OC | 13 | 129* | 103 | 0.77 | 0 | -32
S=C(NCCc1ccccc1)Nc1ccccn1 | 26 | 133* | 110 | 1.6 | -7 | -37
O=C(COc1ccc(Br)cc1Cl)c1ccc[nH]1 | 58 | 137* | 106 | 3 | 4 | -42
Cc1ccc(NC(=O)c2cc3nc(C)cc(C)n3n2)cc1 | 146* | 142* | 88 | 4.2* | 16 | -46
O=C(OC[C@@H]1CCCN2CCCC[C@H]12)c1cc2ccccc2oc1=O | -8 | 97 | 99 | 1.2 | -1 | 4
Cc1cccc(/C(N)=N/OC(=O)c2ccc(F)cc2)c1 | 113 | 140* | 99 | 2.1 | 4 | -45
Cc1cc(C)c(OCC(=O)Nc2nnc(-c3ccco3)o2)c(C)c1 | 11 | 100 | 102 | 1.1 | -1 | -2
SMILES | APP 5'UTR act | STAT1 act | STAT3 act | NF-kB neuron act | STAT3 blocker | STAT1 inh
CCC(=O)Nc1cccc(C(=O)/C=C/c2ccccc2)c1 | 24 | 108 | 102 | 8.8* | 4 | -8
COC(=O)c1ccc(-c2ccc(/C=N/NC(=O)CC3(C)OCCCO3)o2)cc1 | 26 | 107 | 101 | 1.3 | 2 | -9
CC(=O)c1ccc(-c2nc3ccccc3n2C)o1 | 40 | 130* | 90 | 2.2 | 15 | -32
O=C(COc1ccccc1C(=O)c1cnn(-c2ccccc2)c1)Nc1ccc2ccccc2c1 | 61 | 113 | 107 | 1.6 | -9 | -15
N#C/C(=C/c1ccc(N2CCCCCC2)o1)c1ccc(Cl)cc1 | 6 | 92 | 90 | 3.4* | 15 | 9
CC(=O)Nc1cc(C(=O)OCC(=O)c2ccc(C)cc2)ccc1C | 17 | 143* | 122 | 3.9* | -29 | -46
Clc1nc(-c2ccccn2)nc2scc(-c3ccccc3)c12 | 113 | 127 | 78 | 3.3* | 26 | -30
CC(C)n1c(O)c(N=NC(=O)C2COc3ccccc3O2)c2ccccc21 (stereo not given) | -8 | 95 | 132 | 1 | -35 | 3
CC(C)(C)c1ccc(S(=O)(=O)CCc2ccccn2)cc1 | 12 | 129* | 116 | 1.7 | -15 | -32
N/C(=N\OC(=O)c1ccc(Cl)cc1)c1cccnc1 | 45 | 127 | 87 | 2.5 | 16 | -38
N#C/C(=N\Nc1ccccc1)C(=N)N1CCCCC1 | 112 | 129* | 108 | 4.5* | -6 | -32
Cc1nn(C(C)(C)C)c(OC(=O)c2cccs2)c1S(=O)(=O)c1ccccc1 | 2 | 129* | 126 | 1.6 | -25 | -32
Cc1ccc(NC(=O)NNC(=O)c2ccccc2)cc1 | -1 | 104 | 102 | 1.3 | 1 | -6
COc1ccc(NC(=S)Nc2ccc(N)c([N+](=O)[O-])c2)cc1 | -32 | 114 | 122 | 3.3* | -18 | -15
COC(=O)c1sccc1N/N=C/c1cccc(Oc2ccccc2)c1 | 176* | 138* | 97 | 0.93 | 1 | -37
COCCn1c(C)cc(C(=O)COC(=O)CNC(=O)c2ccccc2)c1C | -7 | 96 | 78 | 1 | 26 | 4
Cc1cc(C(=O)CN2C(=O)C(=O)N(CC(C)C)C2=O)c(C)n1-c1ccccc1F | 9 | 100 | 100 | 1.1 | 2 | 0
C=CCn1c(O)c(C=Nc2ccccc2)sc1=S | 39 | 129* | 102 | 1.6 | 0 | -33
Cc1cc(C)n(C(CC(=O)O)C(=O)O)n1 (stereo not given) | 139* | 105 | 100 | 1 | 6 | -6
CCC(=O)N/N=c1/sc2ccccc2n1C | -4 | 102 | 107 | 1.1 | -4 | -3
O=C(CN1C(=O)NC2(CCCCC2)C1=O)NC1CCCc2ccccc21 (stereo not given) | -9 | 95 | 93 | 1.2 | 11 | 6
COc1ccc(C)cc1-n1nnnc1SC/C(O)=C(\C#N)c1nc2ccccc2[nH]1 | -2 | 94 | 112 | 0.91 | -10 | 6
O=C(Nc1ccc(N2CCOCC2)cc1N1CCOCC1)c1cccs1 | -21 | 95 | 104 | 0.83 | -5 | 1
Cc1cccnc1CN1CCN(C(=O)c2cc(COc3ccc4ncccc4c3)on2)CC1 | -10 | 67 | 63 | 0.65 | 46* | 36*
COc1cc(C(=O)NCCOc2cc(C)cc(C)c2)c(Br)c(OC)c1OC | -16 | 98 | 105 | 2.8 | -1 | 2
Cn1c(=O)[nH]c(=O)c2c1nc(N1CCCCCC1)n2CCCSc1nnnn1-c1ccccc1 | 5 | 95 | 104 | 0.73 | -7 | 6
